Measurements published in ChEMBL document CHEMBL1139442, “Pyrrolobenzimidazoles linked to heterocycles and peptides. Design of DNA base pair specific phosphate hydrolyzing agents and novel cytotoxic agents” (2004).

What was measured:
[1] = system: Nucleic Acid; assay: DNA alkylation ability was determined; assay type: functional; details: Bos taurus
Outline: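 Bulk alkylation of calf thymus DNA. Drug (0.004 mmol) in DMSO was added, sealed and degassed under argon. The mix was reduced by H2 purge over Pd/C until colourless, argon-purged, then held at 30 °C for 24 h. After catalyst removal, DNA was ethanol/ammonium acetate precipitated at −20 °C for 16 h, pelleted, redissolved and reprecipitated.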

[2] = system: Panel melanoma (Carcinoma cell lines); assay: Cytostatic activity against human melanoma cell lines was determined; assay type: functional
Outline: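 Tested in the NCI In Vitro Cell Line Screening Project, 60 human tumour lines. Cytostatic read-outs are GI50 (50% growth inhibition) and TGI (total growth inhibition).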

[3] = system: Panel melanoma (Carcinoma cell lines); assay: Cytotoxic activity against human melanoma cell lines was determined; assay type: functional; parameters: unit not given here
Outline: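 Tested in the NCI In Vitro Cell Line Screening Project, 60 human tumour lines. Cytotoxic read-out is LC50, the concentration giving 50% cell kill.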

[4] = molecular target: NAD(P)H dehydrogenase [quinone] 1 (Homo sapiens) (UniProt P15559); assay: Substrate specificity for human DT-diaphorase was determined
NAD(P)H dehydrogenase [quinone] 1 (Homo sapiens), sequence (P15559 whole entry): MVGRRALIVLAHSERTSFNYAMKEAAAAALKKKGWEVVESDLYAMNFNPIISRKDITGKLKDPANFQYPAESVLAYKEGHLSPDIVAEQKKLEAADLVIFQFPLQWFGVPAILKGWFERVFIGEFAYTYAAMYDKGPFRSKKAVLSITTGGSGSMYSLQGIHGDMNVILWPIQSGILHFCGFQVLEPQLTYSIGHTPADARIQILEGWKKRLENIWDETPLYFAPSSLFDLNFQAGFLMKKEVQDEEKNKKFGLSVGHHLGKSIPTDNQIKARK

SMILES | DNA alkylation [1] | log GI50 range [2] | log TGI range [2] | LC50 [3] | k cat/Km [4]
CC1=C(N2CC2)C(=O)c2nc3n(c2C1=O)CCC3NC(=O)c1cccnc1 (stereo not given) | 20% |  |  |  | 
CC1=C(N2CC2)C(=O)c2nc3n(c2C1=O)CCC3NC(=O)c1ccnc2ccccc12 (stereo not given) | 10% |  |  |  | 
CCC(=O)NC1CCn2c1nc1c2C(=O)C(C)=C(N2CC2)C1=O (stereo not given) | 0% |  |  |  | 
CCCCC(=O)NC1CCn2c1nc1c2C(=O)C(C)=C(N2CC2)C1=O (stereo not given) | 9% |  |  |  | 
CC1=C(N2CC2)C(=O)c2nc3n(c2C1=O)CC[C@@H]3NC(=O)C1CCCN1 (stereo not given in full) |  | 3.34 | 2.8 | 2.27 | 
CC1=C(N2CC2)C(=O)c2nc3n(c2C1=O)CC[C@@H]3NC(=O)[C@H](N)Cc1ccccc1 |  | 1.69 | 4 | 4 | 
CC1=C(N2CC2)C(=O)c2nc3n(c2C1=O)CCC3NC(=O)c1ccncc1 (stereo not given) | 79% | 1.96 | 2.5 | 2.35 | 0.00033 M⁻¹ s⁻¹
CC1=C(N2CC2)C(=O)c2nc3n(c2C1=O)CCC3NC(=O)Cc1ccncc1 (stereo not given) | 35% |  |  |  | 
CC1=C(N2CC2)C(=O)c2nc3n(c2C1=O)CC[C@@H]3NC(=O)[C@@H](Cc1ccccc1)NC(=O)[C@H](N)Cc1ccccc1 |  | 2.42 | 4 | 4 | 
CC1=C(N2CC2)C(=O)c2nc3n(c2C1=O)CCC3N (stereo not given) | 100% |  |  |  | 
